Test results as given in ChEMBL document CHEMBL3758096, “1-[3-(2-Hydroxyethylsulfanyl)propanoyl]-3,5-bis(benzylidene)-4-piperidones: A novel cluster of P-glycoprotein dependent multidrug resistance modulators” (Bioorg Med Chem Lett, 2016).

How the values were obtained:
[1] = biological target: T1, ATP-dependent translocase ABCB1 (Homo sapiens, UniProt P08183); test: Inhibition of human MDR1 transfected in mouse L5178Y cells assessed as fluorescence activity ratio at 4 ug/ml after 10 mins by rhodamine 123 dye based fluorescence analysis; type: cell-based
[2] = Cytotoxicity against human HSC2 cells after 48 hrs by MTT assay; type: functional; settings: HSC-2, 48 h, pooled result: one value given for 3 cell lines, strains, targets or settings
Procedure, shortened: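 Compounds were incubated with cells at 37 °C for 48 hr. HSC-2 and HSC-4 squamous carcinoma cells were grown in supplemented DMEM, and viability was read by MTT. HL-60 promyelocytic leukemia cells were grown in supplemented RPMI1640, and viability was read by trypan blue exclusion. CC50 is the concentration killing 50% of cells, reported as an average.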

[3] = biological target: T1, ATP-dependent translocase ABCB1; test: Inhibition of human MDR1 transfected in mouse L5178Y cells assessed as fluorescence activity ratio at 40 ug/ml after 10 mins by rhodamine 123 dye based fluorescence analysis; type: cell-based
[4] = biological target: T1, ATP-dependent translocase ABCB1; test: Ratio of human MDR1 modulation transfected in mouse L5178Y cells at 40 ug/ml to human MDR1 modulation transfected in mouse L5178Y cells at 4 ug/ml; type: cell-based
[5] = biological target: T1, ATP-dependent translocase ABCB1; test: Potency index, ratio of compound activity to verapamil hydrochloride activity for human MDR1 modulation transfected in mouse L5178Y cells at 4 ug/ml; type: cell-based

T1 sequence (P08183 whole entry): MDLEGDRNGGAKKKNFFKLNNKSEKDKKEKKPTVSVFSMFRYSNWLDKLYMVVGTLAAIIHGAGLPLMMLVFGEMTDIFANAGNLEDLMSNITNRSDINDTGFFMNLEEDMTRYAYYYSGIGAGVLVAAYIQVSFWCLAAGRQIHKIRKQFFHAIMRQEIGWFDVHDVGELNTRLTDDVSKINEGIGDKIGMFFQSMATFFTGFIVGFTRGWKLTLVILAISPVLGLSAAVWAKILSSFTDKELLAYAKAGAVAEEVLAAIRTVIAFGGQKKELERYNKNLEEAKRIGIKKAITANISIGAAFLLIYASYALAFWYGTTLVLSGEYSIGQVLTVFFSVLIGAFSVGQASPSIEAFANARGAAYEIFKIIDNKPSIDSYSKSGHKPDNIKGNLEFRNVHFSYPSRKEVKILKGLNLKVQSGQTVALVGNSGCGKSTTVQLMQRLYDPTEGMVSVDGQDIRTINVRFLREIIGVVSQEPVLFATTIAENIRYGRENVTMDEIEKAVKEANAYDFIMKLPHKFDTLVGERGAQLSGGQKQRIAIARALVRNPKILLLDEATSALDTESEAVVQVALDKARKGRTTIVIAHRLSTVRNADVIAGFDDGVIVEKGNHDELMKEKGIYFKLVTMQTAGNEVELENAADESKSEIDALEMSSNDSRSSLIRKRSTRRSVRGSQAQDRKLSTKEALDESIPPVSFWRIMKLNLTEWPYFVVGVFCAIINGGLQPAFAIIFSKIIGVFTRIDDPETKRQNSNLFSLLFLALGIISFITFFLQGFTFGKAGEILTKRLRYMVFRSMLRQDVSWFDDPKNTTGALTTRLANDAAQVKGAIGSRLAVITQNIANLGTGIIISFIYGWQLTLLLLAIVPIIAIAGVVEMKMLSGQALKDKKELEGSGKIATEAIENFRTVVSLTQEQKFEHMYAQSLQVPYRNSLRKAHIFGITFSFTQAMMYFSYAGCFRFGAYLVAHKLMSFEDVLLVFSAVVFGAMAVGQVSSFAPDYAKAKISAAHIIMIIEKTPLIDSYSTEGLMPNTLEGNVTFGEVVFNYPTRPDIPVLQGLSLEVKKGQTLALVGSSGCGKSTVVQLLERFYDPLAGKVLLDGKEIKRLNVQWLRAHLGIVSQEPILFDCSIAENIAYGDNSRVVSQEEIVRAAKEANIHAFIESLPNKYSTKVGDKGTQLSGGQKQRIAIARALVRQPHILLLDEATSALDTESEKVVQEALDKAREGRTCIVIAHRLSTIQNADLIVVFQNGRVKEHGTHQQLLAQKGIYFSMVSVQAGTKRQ

Structure (SMILES) | Ratio [1] | CC50 [2] [µM] | Ratio [3] | Ratio [4] | Ratio [5]
O=C1/C(=C/c2ccc([N+](=O)[O-])cc2)CN(C(=O)CCSCCO)C/C1=C\c1ccc([N+](=O)[O-])cc1 | 8.86 | 0.39 | 20 | 2.26 | 
O=C1/C(=C/c2ccccc2)CN(C(=O)CCSCCS(=O)(=O)O)C/C1=C\c1ccccc1 | 1.14 | 154 | 1.2 | 1.05 | 
COc1ccc(/C=C2\CN(C(=O)CCSCCS)C/C(=C\c3ccc(OC)cc3)C2=O)cc1 | 18.9 | 3.37 | 126 | 6.67 | 
COc1ccc(/C=C2\CN(C(=O)CCSCCS(=O)(=O)O)C/C(=C\c3ccc(OC)cc3)C2=O)cc1 | 1.27 | 91.7 | 3.23 | 2.54 | 
O=C1/C(=C/c2ccc(Cl)cc2)CN(C(=O)CCSCCS(=O)(=O)O)C/C1=C\c1ccc(Cl)cc1 | 1.14 | 29.7 | 1.71 | 1.5 | 
O=C1/C(=C/c2ccc([N+](=O)[O-])cc2)CN(C(=O)CCSCCS(=O)(=O)O)C/C1=C\c1ccc([N+](=O)[O-])cc1 | 1.14 | 4.73 | 1.71 | 1.5 | 
COc1ccc(/C=C2\CN(C(=O)CCSCCO)C/C(=C\c3ccc(OC)cc3)C2=O)cc1 | 37.1 | 2.67 | 85.1 | 2.29 | 9
O=C1/C(=C/c2ccccc2)CN(C(=O)CCSCCO)C/C1=C\c1ccccc1 | 4.71 | 1.53 | 42.4 | 9 | 
O=C1/C(=C/c2ccc(Cl)cc2)CN(C(=O)CCSCCO)C/C1=C\c1ccc(Cl)cc1 | 49.2 | 0.66 | 45 | 0.92 | 
Cc1ccc(/C=C2\CN(C(=O)CCSCCO)C/C(=C\c3ccc(C)cc3)C2=O)cc1 | 55.4 | 1.56 | 44.4 | 0.8 | 
N[C@@H](Cc1ccc(N(CCCl)CCCl)cc1)C(=O)O |  | 14 |  |  | 
Cc1ccc(/C=C2\CN(C(=O)CCSCCS(=O)(=O)O)C/C(=C\c3ccc(C)cc3)C2=O)cc1 | 1.2 | 126 | 1.6 | 1.33 | 
